Tests used:
[1] = organism: Rattus norvegicus; test: Effect on 5-HIAA/5-HT turnover in Hippocampus of rat brain, expressed as percent of control; format: functional
In short: (§1)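 Rats received compound 20 mg/kg sc or saline 30 min before NSD 1015 (3-hydroxybenzylhydrazine dihydrochloride), 100 mg/kg sc. They were killed 30 min later. Hypothalamus, hippocampus, frontal cortex and striatum were dissected, frozen on dry ice and stored at -70 °C. 5-HTP, 5-HT and 5-HIAA were measured by HPLC and expressed as % of saline control.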

[2] = target: 5-HT1B & 5-HT1D (Bos taurus); test: Binding affinity against 5-hydroxytryptamine 1B receptor - 5-hydroxytryptamine 1D receptor using [3H]5-HT as the radioligand.
[3] = Effect on 5-HTP turnover in Frontal cortex of rat brain, expressed as percent of control; format: functional; in short: as §1
[4] = target: T1, 5-hydroxytryptamine receptor 1A (Rattus norvegicus, UniProt P19327); test: Binding affinity against 5-hydroxytryptamine 1A receptor from rat hippocampus using [3H]8-OH-DPAT as the radioligand.; format: tissue-based
T1 sequence (P19327 whole entry): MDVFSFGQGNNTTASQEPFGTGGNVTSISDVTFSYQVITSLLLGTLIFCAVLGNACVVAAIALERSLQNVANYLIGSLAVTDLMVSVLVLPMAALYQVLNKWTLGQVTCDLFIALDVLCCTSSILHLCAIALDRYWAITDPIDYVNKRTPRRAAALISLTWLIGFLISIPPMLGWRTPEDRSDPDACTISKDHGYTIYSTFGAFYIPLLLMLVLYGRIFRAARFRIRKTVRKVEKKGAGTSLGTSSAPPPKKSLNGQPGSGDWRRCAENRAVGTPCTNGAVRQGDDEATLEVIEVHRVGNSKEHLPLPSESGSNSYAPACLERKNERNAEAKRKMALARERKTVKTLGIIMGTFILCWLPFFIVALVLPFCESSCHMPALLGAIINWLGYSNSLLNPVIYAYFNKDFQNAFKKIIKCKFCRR
In short: (§2)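 Binding by the Jackson et al. method. 5-HT1A used [3H]OH-DPAT on rat hippocampus. α1 used [3H]prazosin, α2 [3H]RX821002 and β [3H]dihydroalprenolol, all on rat cortex. D1 used [3H]SCH-23390 on rat striatum. D2 used [3H]raclopride on LtkhD2A cell membranes.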

[5] = target: 5-hydroxytryptamine receptor 1B (Rattus norvegicus, UniProt P28564); test: Binding affinity against 5-hydroxytryptamine 1B receptor in membranes of Rat cerebral cortex; format: tissue-based
5-hydroxytryptamine receptor 1B, sequence (P28564 whole entry): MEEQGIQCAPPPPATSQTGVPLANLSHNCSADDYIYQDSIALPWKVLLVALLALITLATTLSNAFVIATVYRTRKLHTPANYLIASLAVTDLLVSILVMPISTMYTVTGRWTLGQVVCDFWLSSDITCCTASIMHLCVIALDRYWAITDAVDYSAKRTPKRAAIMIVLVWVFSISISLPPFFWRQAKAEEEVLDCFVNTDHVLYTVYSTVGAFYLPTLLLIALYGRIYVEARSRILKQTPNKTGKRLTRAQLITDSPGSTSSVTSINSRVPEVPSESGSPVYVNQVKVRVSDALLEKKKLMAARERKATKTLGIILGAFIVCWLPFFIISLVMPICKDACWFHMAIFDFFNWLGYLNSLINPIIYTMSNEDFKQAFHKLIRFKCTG
In short: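 Rat cerebral cortical membranes labelled with [125I]iodocyanopindolol in the presence of 60 μM isoproterenol to block β-adrenoceptor binding. Nonspecific binding was defined with 10 μM 5-HT.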

[6] = target: 5-hydroxytryptamine receptor 6 (Rattus norvegicus, UniProt P31388); test: Binding affinity against 5-hydroxytryptamine 6 receptor from CHO cell membranes using [3H]5-HT as the radioligand.
5-hydroxytryptamine receptor 6, sequence (P31388 whole entry): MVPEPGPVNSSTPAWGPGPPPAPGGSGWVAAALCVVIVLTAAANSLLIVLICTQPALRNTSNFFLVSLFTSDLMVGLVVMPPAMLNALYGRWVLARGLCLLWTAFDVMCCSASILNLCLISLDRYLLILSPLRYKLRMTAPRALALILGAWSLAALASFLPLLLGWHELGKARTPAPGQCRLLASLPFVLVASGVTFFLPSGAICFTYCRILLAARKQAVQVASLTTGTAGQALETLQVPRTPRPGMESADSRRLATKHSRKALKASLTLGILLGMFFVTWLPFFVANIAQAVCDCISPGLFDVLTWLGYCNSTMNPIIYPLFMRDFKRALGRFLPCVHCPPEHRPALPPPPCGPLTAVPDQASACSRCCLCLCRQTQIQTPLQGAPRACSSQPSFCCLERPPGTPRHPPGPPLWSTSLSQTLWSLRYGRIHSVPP
In short: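 Binding by the Johansson et al. method. 5-HT2A used [3H]ketanserin and 5-HT2C used [3H]mesulergine, both on rat cortex. 5-HT6 and 5-HT7 used [3H]-5-HT on CHO cell membranes expressing the rat receptors.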

[7] = target: T2, Adrenergic receptor alpha-1 (Rattus norvegicus, UniProt P15823+P23944+P43140); test: Binding affinity against Alpha-1 adrenergic receptor in rat cortex using [3H]prazosin as the radioligand.; format: tissue-based, Brain; in short: as §2
T2 sequence (P15823 whole entry): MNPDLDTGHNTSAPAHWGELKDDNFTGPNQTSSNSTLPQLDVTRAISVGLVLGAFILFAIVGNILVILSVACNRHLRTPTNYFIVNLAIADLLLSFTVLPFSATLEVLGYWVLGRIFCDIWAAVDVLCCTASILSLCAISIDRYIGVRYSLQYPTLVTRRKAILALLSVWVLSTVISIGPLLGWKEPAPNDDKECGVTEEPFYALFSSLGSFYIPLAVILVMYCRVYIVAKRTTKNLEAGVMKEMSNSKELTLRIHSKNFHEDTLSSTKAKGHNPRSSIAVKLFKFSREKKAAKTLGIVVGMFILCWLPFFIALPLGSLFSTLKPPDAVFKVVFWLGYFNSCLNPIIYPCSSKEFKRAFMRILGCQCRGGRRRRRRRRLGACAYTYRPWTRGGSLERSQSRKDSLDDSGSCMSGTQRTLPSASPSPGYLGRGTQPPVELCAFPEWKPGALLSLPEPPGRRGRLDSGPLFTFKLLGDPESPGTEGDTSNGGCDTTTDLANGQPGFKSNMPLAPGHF
T2 sequence (P23944 whole entry): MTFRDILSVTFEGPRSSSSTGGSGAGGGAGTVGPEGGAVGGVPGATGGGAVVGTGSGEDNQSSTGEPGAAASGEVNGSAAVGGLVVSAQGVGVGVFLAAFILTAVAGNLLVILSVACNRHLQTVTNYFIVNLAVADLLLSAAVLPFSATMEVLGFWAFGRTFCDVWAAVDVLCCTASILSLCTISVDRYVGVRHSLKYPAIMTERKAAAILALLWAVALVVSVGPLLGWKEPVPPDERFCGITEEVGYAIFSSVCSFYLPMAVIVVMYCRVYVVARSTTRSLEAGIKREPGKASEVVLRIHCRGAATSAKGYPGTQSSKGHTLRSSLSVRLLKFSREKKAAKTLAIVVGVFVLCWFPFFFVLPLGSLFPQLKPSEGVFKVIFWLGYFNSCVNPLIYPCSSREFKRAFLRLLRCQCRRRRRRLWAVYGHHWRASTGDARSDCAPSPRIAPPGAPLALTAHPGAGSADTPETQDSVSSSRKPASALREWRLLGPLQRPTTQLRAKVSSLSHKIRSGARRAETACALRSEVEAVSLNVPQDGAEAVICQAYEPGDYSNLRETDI
T2 sequence (P43140 whole entry): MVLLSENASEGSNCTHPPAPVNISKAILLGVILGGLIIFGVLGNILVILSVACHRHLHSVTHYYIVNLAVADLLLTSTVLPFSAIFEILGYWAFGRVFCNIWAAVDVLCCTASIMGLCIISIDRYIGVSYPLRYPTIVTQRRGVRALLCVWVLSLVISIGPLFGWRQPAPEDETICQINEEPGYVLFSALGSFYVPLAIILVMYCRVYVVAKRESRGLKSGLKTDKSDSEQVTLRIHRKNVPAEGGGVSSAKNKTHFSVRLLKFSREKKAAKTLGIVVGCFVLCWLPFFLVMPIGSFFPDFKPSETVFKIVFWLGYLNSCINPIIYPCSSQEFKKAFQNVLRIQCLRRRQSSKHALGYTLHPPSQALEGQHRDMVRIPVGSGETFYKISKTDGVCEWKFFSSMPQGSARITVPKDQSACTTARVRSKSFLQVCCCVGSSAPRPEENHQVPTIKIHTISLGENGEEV

[8] = organism: Rattus norvegicus; test: Effect on 5-HTP turnover in Striatum of rat brain, expressed as percent of control; format: functional; in short: as §1
[9] = target: Adrenergic receptor beta (Rattus norvegicus, UniProt P18090+P10608+P26255); test: Binding affinity against Beta adrenergic receptor in rat cortex using [3H]dihydroalprenolol as the radioligand.; in short: as §2
[10] = target: Sigma non-opioid intracellular receptor 1 (Rattus norvegicus, UniProt Q9R0C9); test: Binding affinity against sigma receptor from rat whole brains using [3H]DTG as the radioligand.
Sigma non-opioid intracellular receptor 1, sequence (Q9R0C9 whole entry): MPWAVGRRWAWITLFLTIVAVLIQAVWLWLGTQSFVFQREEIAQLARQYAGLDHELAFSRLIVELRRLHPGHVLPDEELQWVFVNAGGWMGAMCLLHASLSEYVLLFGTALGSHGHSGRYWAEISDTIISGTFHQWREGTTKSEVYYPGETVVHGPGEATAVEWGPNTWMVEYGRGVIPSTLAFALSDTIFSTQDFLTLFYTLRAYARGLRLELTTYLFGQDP
In short: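 Whole rat brain membranes labelled with [3H]DTG (N,N-di(o-tolyl)guanidine), following Ross.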

| Ki [2] | Ki [4] | Ki [5] | Ki [6] | Ki [7] | Ki [9] | Ki [10] | SMILES | Activity [1] | Activity [3] | Activity [8] |
| --- | --- | --- | --- | --- | --- | --- | --- | --- | --- | --- |
| 0.63 µM | > 10 µM | 0.047 µM | > 3 µM | > 10 µM | > 10 µM | > 10 µM | C1=C(CN2CCOCC2)COc2c1cccc2OC[C@H]1CNCCO1.CS(=O)(=O)O | 142% | 142% | 142% |
| > 10 µM | > 10 µM | 0.275 µM | – | > 10 µM | 10 µM | > 10 µM | C1=C(CN2CCOCC2)COc2c1cccc2OC[C@@H]1CNCCO1.Cl | – | – | – |

From ChEMBL document CHEMBL1131235, “(R)-(+)-2-[[[3-(Morpholinomethyl)-2H-chromen-8-yl]oxy]methyl] morpholine methanesulfonate: a new selective rat 5-hydroxytryptamine1B receptor antagonist” (J Med Chem, 1998)
